This is a sample that favours compounds with a hit; in the whole collection about 3.8% have one here.
KCNK9 block – inhibitors of human KCNK9 two-pore domain potassium channel | AID 488922 | HEK293 KCNK9, FluxOR thallium flux fluorescence; active compounds read low | actives 1.2% (n = 310,000) | B-score at 10 µM;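 active = ratio B-score over 3 SD below the library mean, with starting fluorescence within 5 SD of its mean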;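 note: negative B-score means less thallium flux so channel inhibition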
KCNQ1 block – inhibitors of human KCNQ1 potassium channel; CHO-K1 KCNQ1, FluxOR thallium flux fluorescence; active compounds read high; B-score at 10 µM; actives 1.3% (n = 310,000);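 active = compounds whose thallium flux B-score, printed positive for inhibition, exceeds three library SD while starting fluorescence stays within three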;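 note: channel opened by potassium depolarization with thallium stimulus after 20 min compound exposure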
hERG protect – compounds protecting human hERG from proarrhythmic drug block; Q12809; CHO-hERG, FluxOR thallium flux, dofetilide IC70 present; activation (rescue from dofetilide block), less the hit threshold, % at 10 µM; actives 0.51% (n = 310,000); AID 1511;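 active = activation above the mean of controls blocked by dofetilide plus 5 SD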;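 note: thallium influx through hERG after potassium depolarization seen as dye fluorescence rise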
KCNQ1 pot – human KCNQ1 channel potentiation or activation; P51787; CHO-K1 KCNQ1, thallium flux FluxOR fluorescence; active compounds read high; B-score at 10 µM; actives 0.35% (n = 310,000); AID 2648;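 active = fluorescence ratio B-score, a plate-corrected score, at least three library SD, with initial intensity B-score within 5 SD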
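Doses: Single concentration per compound, DMSO matched to controls | Test system: KCNQ1-transfected CHO-K1 cells | Timing: 90 min dye loading and 20 min compound exposure, both at room temperature | Measured by: Kinetic FluxOR thallium fluorescence, 10-s 1-Hz baseline, 110-s post-stimulus read | Medium: Assay buffer with matched DMSO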
KCNK3 inh – human KCNK3 channel inhibition, primary screen; B-score at 10 µM; O14649; CHO-KCNK3 thallium flux, FluxOR fluorescence; active compounds read low; actives 0.84% (n = 340,000); AID 602410;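 active = B-score under library mean minus 4 SD, starting fluorescence ratio at most library mean plus 5 SD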;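 note: more negative B-score means stronger inhibition of thallium flux through KCNK3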
Kir21 inh – blocks the mouse Kir2.1 inward-rectifier potassium channel; actives 0.85% (n = 310,000); AID 1672; HEK293-Kir2.1, FluxOR thallium flux fluorescence; active compounds read low; B-score at 10 µM; P35561;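 active = fluorescence ratio B-score at or below minus 3 SD of library scores, with starting-brightness B-score within 2 SD, cut at about -4.2 in these data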;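 note: channel flux triggered by added potassium and thallium sulfate stimulus; B-score of peak minus minimum fluorescence over baseline after thallium stimulus; more negative B-score means stronger Kir2.1 block with less thallium influx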
KCNQ1 inh valid – confirmation of human KCNQ1 potassium channel inhibitors. shares compounds with KCNQ1 block. KCNQ1 cell line, FluxOR thallium flux fluorescence. inhibition, % at 10 µM. actives 93% (n = 1,600);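 active = primary screen active, with duplicate mean exceeding buffer control mean plus 3 SD of buffer wells, cut at about 28% in these data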;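 note: 0% = buffer control ratio and 100% = XE991 inhibitor control ratio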
CHO KCNQ1 ctr – KCNQ1 inhibitor counter-screen hit in parental CHO cells. shares compounds with KCNQ1 block. fluorescence ratio (Tl flux) at 10 µM. parental CHO-K1, FluxOR thallium flux fluorescence ratio; active compounds read low; zero means no signal rise above baseline. actives 21% (n = 1,600);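 active = mean of duplicate thallium-flux fluorescence ratios in parental host cells more than 5 SD below the buffer control mean, cut at about 0.38 in these data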;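 note: ratio is peak minus minimum fluorescence divided by baseline fluorescence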
KCNQ1 ephys val – human KCNQ1 inhibition validated by electrophysiology | KCNQ1-CHO cells, automated patch clamp current | shares compounds with KCNQ1 block | actives 20% (n = 490) | calls only at 10 µM;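 active = KCNQ1 current drop exceeding 3 SD of negative control wells, seen in both duplicate runs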;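 note: steady state current during a 2 s step from -80 to +40 mV; negative values mean current inhibition and positive values mean potentiation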
KCNQ2 inh – rat KCNQ2 inhibition in KCNQ1 inhibitor specificity screen; shares compounds with KCNQ1 block; KCNQ2 cells, FluxOR thallium flux fluorescence; inhibition, % at 10 µM; actives 71% (n = 1,600); AID 651746;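 active = mean percent inhibition of the KCNQ2 thallium signal more than 5 SD above the buffer-only control wells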;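 note: KCNQ2 expressed in CHO cells; 0% = buffer control wells and 100% = XE-991 inhibitor control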
Target sequence (O88943 whole entry, looked up): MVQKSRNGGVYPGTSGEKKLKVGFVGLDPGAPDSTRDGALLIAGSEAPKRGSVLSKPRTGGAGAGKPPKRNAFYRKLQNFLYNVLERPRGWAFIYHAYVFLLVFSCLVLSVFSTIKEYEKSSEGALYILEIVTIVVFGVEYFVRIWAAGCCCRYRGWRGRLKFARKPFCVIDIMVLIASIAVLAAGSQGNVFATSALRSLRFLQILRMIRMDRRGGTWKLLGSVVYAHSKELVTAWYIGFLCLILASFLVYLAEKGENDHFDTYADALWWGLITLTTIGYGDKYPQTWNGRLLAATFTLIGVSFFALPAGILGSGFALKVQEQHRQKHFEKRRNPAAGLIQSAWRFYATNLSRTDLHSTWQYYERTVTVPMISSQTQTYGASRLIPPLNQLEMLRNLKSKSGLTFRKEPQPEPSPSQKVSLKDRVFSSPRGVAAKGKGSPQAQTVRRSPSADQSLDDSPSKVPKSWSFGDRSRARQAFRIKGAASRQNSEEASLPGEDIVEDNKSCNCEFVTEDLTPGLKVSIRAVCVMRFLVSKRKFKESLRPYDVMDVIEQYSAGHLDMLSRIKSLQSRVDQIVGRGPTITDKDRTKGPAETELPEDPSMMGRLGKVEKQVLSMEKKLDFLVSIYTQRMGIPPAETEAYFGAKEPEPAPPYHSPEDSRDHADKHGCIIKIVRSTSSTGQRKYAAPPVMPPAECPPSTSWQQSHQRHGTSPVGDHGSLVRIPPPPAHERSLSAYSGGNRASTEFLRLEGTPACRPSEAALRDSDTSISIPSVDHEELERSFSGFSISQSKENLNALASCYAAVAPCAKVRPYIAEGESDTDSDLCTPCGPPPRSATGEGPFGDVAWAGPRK
KCNQ1-KCNE1 inh – human KCNQ1/KCNE1 inhibition in KCNQ1 specificity screen | shares compounds with KCNQ1 block | KCNQ1/KCNE1 cells, FluxOR thallium flux fluorescence | inhibition, % at 10 µM | actives 77% (n = 1,600) | AID 652147;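 active = mean percent inhibition of duplicate wells above the buffer-only control mean plus 3 SD of those controls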;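 note: 0% = buffer only wells and 100% = XE-991 inhibitor control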
KCNK9 block conf – confirmation of human KCNK9 potassium channel inhibitors; shares compounds with KCNK9 block; HEK293 KCNK9 cells, FluxOR thallium flux fluorescence; inhibition, % at 10 µM; actives 43% (n = 4,900);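 active = thallium signal inhibited by more than 5 SD of the compound-free buffer control wells, on both duplicate plates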;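 note: 0% = assay buffer control wells without compound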
Kir21 sel – tests whether KCNK9 modulators also affect mouse Kir2.1. shares compounds with KCNK9 block. Kir2.1 cells, FluxOR thallium flux fluorescence. inhibition, % at 10 µM. actives 4% (n = 4,900);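 active = thallium signal drop more than 5 SD beyond the mean of the no-compound control wells, seen in both duplicate plates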;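 note: signal is fluorescence rise after thallium addition divided by baseline fluorescence; plate controls were assay buffer only for no effect and full block by chlorpromazine control for full effect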
KCNK9 uninduced – second counter-screen for KCNK9 modulators: effect in non-induced cells; shares compounds with KCNK9 block; non-induced KCNK9-HEK293, FluxOR thallium flux; inhibition, % at 10 µM; actives 40% (n = 4,900); AID 492997;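 active = thallium signal drop beyond 5 SD of the untreated control mean, on both duplicate plates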;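 note: plate controls were buffer only IC0 wells for no effect and SID17386958 at its maximal inhibitory level for full effect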
KCNK3 inh conf – human KCNK3 channel inhibition, confirmation assay; actives 99% (n = 2,400); shares compounds with KCNK3 inh; ratio percent of control, % at 10 µM; CHO-KCNK3 thallium flux, FluxOR fluorescence; 0% buffer, 100% carvedilol maximal block;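 active = ratio percent of control, averaged over triplicates, above buffer control mean plus 5 SD, cut at about 64% in these data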;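 note: ratio is the fluorescence rise from min to max over baseline after thallium stimulus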
KCNK3 noninduced – activity in cells without induced KCNK3 expression. thallium flux ratio (lower = more inhibition) at 10 µM. AID 651747. non-induced KCNK3 parental cells, FluxOR thallium flux; active compounds read low. shares compounds with KCNK3 inh. actives 40% (n = 2,400);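 active = thallium flux ratio, averaged over three wells, more than 5 SD below the buffer control mean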;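 note: host cells are CHO cells without KCNK3 induction; ratio is peak minus trough fluorescence over baseline then normalized to buffer controls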
Active calls of the source: *; i = inactive; . = no result given; + = active, no number.

SMILES	KCNK9 block	KCNQ1 block	hERG protect	KCNQ1 pot	KCNK3 inh	Kir21 inh	KCNQ1 inh valid	CHO KCNQ1 ctr	KCNQ2 inh	KCNQ1-KCNE1 inh	KCNK3 inh conf	KCNK3 noninduced	others
CCSc1cc(N2CCCC2)nc(-c2ccc(C)cc2)n1	i	i	1.2	i	i	1.6	.	.	.	.	.	.
COc1cccc(C(=O)Nc2cccc(-c3ccccc3)c2)c1	i	9*	-1.9	i	-12.5*	-1.56	148.5*	0.444	99.3%*	+	113.3*	i	KCNQ1 ephys val=i
Cc1ccc(S(=O)(=O)N2CCc3cc4c(cc3C2C)OCCCO4)cc1 (stereo not given)	i	i	-7.0	i	i	-2.86	.	.	.	.	.	.
COc1ccc(NC(=O)c2sc3nc(C)nc(N4CCN(c5ccccn5)CC4)c3c2C)cc1Cl	i	9*	-12.6	i	-12.3*	0.54	97.5*	0.438	88.0%*	105.0%*	118.0*	0.154*	KCNQ1 ephys val=i
CC(=O)c1c(N2CCN(C)CC2)nc(=S)n(Cc2ccccc2)c1C	i	i	-2.9	i	i	0.14	.	.	.	.	.	.
CCCC[C@@H]1CNCCN1CC1(c2ccccc2)CC1	i	i	-2.3	i	i	-2.59	.	.	.	.	.	.
Cc1ccccc1CC1(CO)CCCN(C(=O)c2ccc3ncccc3c2)C1 (stereo not given)	i	i	-7.4	i	i	0.59	.	.	.	.	.	.
O=C(O)c1cccc(NC2=C(Cl)C(=O)c3ccccc3C2=O)c1	i	16*	-28.6	i	-8.71*	-7.33*	155.0*	0.28*	118.7%*	+	126.3*	0.123*
CCOc1ccc(CCNC(=O)c2ccc3c(=O)[nH]c4c(C(=O)NC(C)C)sc(=S)n4c3c2)cc1	i	15*	-27.1	i	-8.97*	0.86	156.5*	0.329*	97.0%*	+	108.3*	i
CCOc1ccccc1N1CC(O)=C(c2nc3ccccc3s2)C1=N	i	i	-10.1	i	i	1.12	.	.	.	.	.	.
O=C(Nc1ccc(OC(F)F)c(Cl)c1)c1cccc(OC(F)F)c1	-11.6*	12*	-28.9	i	-11*	0.7	105.5*	0.521	i	43.0%*	120.0*	i	KCNQ1 ephys val=+;KCNK9 block conf=54.5%*;Kir21 sel=i;KCNK9 uninduced=i
CCOC(=O)C1CCN(c2c(C(=O)c3ccccc3)cnc3ccc(CC)cc23)CC1	-11.1*	7*	-7.0	i	-11.6*	1.09	134.5*	0.395	128.3%*	192.5%*	109.7*	i	KCNK9 block conf=28.0%*;Kir21 sel=i;KCNK9 uninduced=33.5%*
CCOC(=O)c1c(NC(=O)C(C)OC(=O)c2ccc(NC(=O)CC#N)cc2)sc2c1CCCC2 (stereo not given)	i	8*	-11.7	i	-9.11*	0.68	104.5*	0.443	90.7%*	187.0%*	87.3*	0.143*	KCNQ1 ephys val=i
COCC(C)N1C(=O)Cc2c1nc(N)c1c(N)nc(N3CCN(c4ccccc4F)CC3)c(C#N)c21 (stereo not given)	-10.7*	6*	-22.4	i	i	0.67	151.5*	0.493	i	+	114.7*	0.147*	KCNQ1 ephys val=i;KCNK9 block conf=62.0%*;Kir21 sel=i;KCNK9 uninduced=i
S=C(NCc1ccccc1)NC1CCCc2ccccc21 (stereo not given)	i	8*	-11.9	i	-13.4*	-6.22*	0.0	0.48	66.0%*	i	112.0*	i
CC(C)(CN1CCN(C(c2ccccc2)c2ccccc2)CC1)NS(=O)(=O)c1ccccc1	-9.6*	6*	-1.9	i	i	-0.16	106.0*	0.444	i	116.0%*	103.0*	0.155*	KCNQ1 ephys val=i;KCNK9 block conf=40.5%*;Kir21 sel=i;KCNK9 uninduced=47.0%*
CSc1cccc(NC(=O)N2CCc3ccc(NC(=O)c4ccccn4)cc3C2)c1	i	6*	-12.2	i	-10.7*	0.09	112.0*	0.478	104.3%*	177.5%*	112.3*	0.155*	KCNQ1 ephys val=i
Cc1ccc(CCc2nnc(SCC(=O)Nc3cccc(Cl)c3)n2-c2ccccc2)o1	i	i	-7.9	i	i	-0.52	.	.	.	.	.	.	KCNK9 block conf=i;Kir21 sel=i;KCNK9 uninduced=i
COc1ccc(NC(=O)CN2CCN(c3ccccn3)CC2)cc1Cl	i	i	-2.2	i	i	-0.42	.	.	.	.	.	.
CCCCn1c2c(c(=N)c3c1CCC3)CCC2	.	.	.	.	i	.	.	.	.	.	.	.
O=C(O)CCNc1cc(N2CCN(C(=O)c3ccco3)CC2)c2noc3c2c1C(=O)c1ccccc1-3	i	i	-18.3	i	i	-0.93	.	.	.	.	.	.
COC(=O)c1c(C(=O)OC)c(-c2ccc(OC)cc2)n2c1CS(=O)(=O)C2	i	i	-1.1	i	i	-0.77	.	.	.	.	.	.
O=C(O)c1ccc(NC2=C(Cl)C(=O)c3ccccc3C2=O)cc1	-12.4*	15*	-44.7	i	-11.7*	-9.06*	167.0*	0.261*	117.7%*	+	137.0*	0.0923*
COc1ccccc1C1CCN(C(=O)c2cnn(-c3ccccc3)c2C)CC1	i	i	-12.3	i	i	0.19	.	.	.	.	.	.	KCNK9 block conf=i;Kir21 sel=i;KCNK9 uninduced=i
